Screening data deposited in PubChem by several laboratories.
Only some compounds are listed: those with a hit (about 1.7% of all), similar ones and a draw of the others.
CSN inh = CSN deneddylation inhibition | inhibition, % at 12.5 µM | Q92905 | 0.38% of 360,000 active | Purified CSN, SCF-Nedd8-OG deneddylation, fluorescence polarization;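 active means pattern-corrected inhibition above about 35%, with an unprinted fluorescence ratio check between 0.5 and 1.5, limit read from the data, passing the limit was not always enough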;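 further: 0% = enzyme with substrate and 100% = substrate without enzyme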
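assay system = purified human Csn5 enzyme expressed in HEK293T cells | amount = 0.24 nM enzyme | buffer or medium = Tris/NaCl/DTT buffer, pH 7.5 | reagent = 10 nM SCFSkp2-Nedd8OG | compound = one concentration, 12.5 µM, 0.25% DMSO | times = 90 min reaction at room temperature | signal = FP | read-out basis = % inhibition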
TPT1 inh = inhibitors of Candida albicans tRNA 2'-phosphotransferase TPT1; recombinant caTPT1, FP RNA substrate dephosphorylation; inhibition, % at 5 µM; 0.81% of 300,000 active; AID 1962;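 active means inhibition above the mean of all tested compounds plus 3 SD, set per screening campaign, cut at about 24% in these data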;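 further: plate controls were DMSO alone for no effect and ferristatin control at 100 nM for full effect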
IDE act = IDE (human) activation, cell-based | P14735 | HEK cells, FAbeta-B cleavage, fluorescence polarization; 0% vehicle, 100% cell-free pure enzyme wells | activation, % at 5.96 µM | 0.073% of 340,000 active;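 active means activation above the mean of all tested compounds plus 3 SD, set per screening campaign, cut at about 17% in these data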
Rpn11 inh = inhibitors of human proteasome Rpn11 | calls only at 20 µM | AID 588493 | human 26S proteasome, Ub4-pepOG fluorescence polarization; 20S core pre-blocked with epoxomicin | 0.59% of 360,000 active | O00487;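 active means inhibition at 20 µM, scaled to each plate's controls, above about 33%, limit read from the data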
IDE inh = inhibits human insulin-degrading enzyme in HEK cells; P14735; FAbetaB cleavage, fluorescence polarization; inhibition, % at 5.59 µM; 0.41% of 320,000 active;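 active means percent inhibition above the average of all tested compounds plus 3 SD, set per screening campaign, cut at about 16% in these data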;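 further: IDE supplied by intact live HEK cells; FP after avidin binding of uncleaved biotin substrate so inhibition keeps polarization high; 0% = DMSO wells and 100% = 60 µM reference IDE inhibitor Ii1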
HNF4A DNA FP = change in binding of human HNF4 alpha to DNA | P41235 | HNF4a-FITC DNA binding, fluorescence polarization, 1 h | activity change, % at 10 µM | 0.3% of 360,000 active | AID 1224865; in the data active means activity change above about 30%, passing the limit was not always enough
Target sequence (P41235 whole entry, looked up): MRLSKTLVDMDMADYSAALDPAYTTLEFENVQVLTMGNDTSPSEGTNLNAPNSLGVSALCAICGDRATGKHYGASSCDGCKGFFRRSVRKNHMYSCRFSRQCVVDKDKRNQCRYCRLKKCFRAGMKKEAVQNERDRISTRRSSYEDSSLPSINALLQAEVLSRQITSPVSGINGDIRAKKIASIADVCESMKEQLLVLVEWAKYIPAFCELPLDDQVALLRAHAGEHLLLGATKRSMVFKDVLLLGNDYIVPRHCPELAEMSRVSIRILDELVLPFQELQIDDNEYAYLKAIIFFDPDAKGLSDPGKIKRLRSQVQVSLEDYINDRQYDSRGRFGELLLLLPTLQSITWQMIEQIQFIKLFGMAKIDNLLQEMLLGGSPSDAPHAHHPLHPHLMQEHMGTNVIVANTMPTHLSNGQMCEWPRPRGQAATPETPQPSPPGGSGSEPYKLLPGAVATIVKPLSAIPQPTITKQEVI
Rpn11 inh conf = Rpn11 inhibition confirmation, single concentration; shares compounds with Rpn11 inh; inhibition, % at 20 µM; purified human 26S proteasome, Ub4-pepOG fluorescence polarization; proteasome pretreated with epoxomicin; 29% of 1,900 active
MMP-2 inh = counter-screen for RPN11 inhibitors: inhibition of human MMP-2; inhibition, % at 20 µM; 4% of 1,900 active; recombinant MMP-2, FRET peptide cleavage fluorescence; shares compounds with Rpn11 inh;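 further: human MMP-2 activated beforehand with APMA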
Thrombin FP = thrombin (bovine) inhibition counter-screen. AID 602333. shares compounds with Rpn11 inh. 13% of 1,900 active. inhibition, % at 20 µM. bovine thrombin cleavage of Ub4-pepOG, fluorescence polarization;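 active means mean inhibition at least 40% at 20 µM, or signal 3 deviations below plate average, so some actives read negative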;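 further: plate controls were thrombin with DMSO for no effect and buffer wells lacking thrombin for full effect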
Active calls of the source: *; i = inactive; . = not tested or not shown; + = active, no number. Unless noted, no stated cut-off is given here; in the data, active means inhibition above about 40%; inactive means the rest.

SMILES	CSN inh	TPT1 inh	IDE act	Rpn11 inh	IDE inh	HNF4A DNA FP	Rpn11 inh conf	MMP-2 inh	Thrombin FP
COc1cccc(C2=CC(c3ccccc3)n3ncnc3N2)c1 (configuration not stated)	.	-14	.	.	8	.	.	.	.
N#CCSc1ccccc1NC(=O)COc1ccc(-c2nnco2)cc1	16	.	-3	+	5	10	15	-7	13
Cc1cc(O)c2c(C)c(CC(=O)N3CCN(C(=O)C4COc5ccccc5O4)CC3)c(=O)oc2c1 (configuration not stated)	3	3	1	i	5	0	.	.	.
N#Cc1cc(C#N)c(SCC(=O)N2CC(=O)Nc3ccccc32)nc1N	10	.	-3	+	1	11	28	-57	23
CCn1c(NCc2ccc3c(c2)OCO3)nc2ccccc21	1	-4	-3	i	4	5	.	.	.
COc1cc(/C=C2\SC(N3CCC(C)CC3)=NC2=O)ccc1O	19	8	-16	+	15	13	34	-15	28
COCCn1cc(C(=O)c2cc(Br)ccc2O)cc(C#N)c1=O	-8	17	3	+	1	9	8	21	4
COc1ccc(-c2ccc3[nH]c4c(c3c2)CCN2C[C@@H]([C@H](C)O)[C@@H](N(C)C(=O)Nc3cc(Cl)cc(Cl)c3)C[C@@H]42)cc1	7	.	.	+	.	17	26	5	3
O=[N+]([O-])c1cccc(-c2ccc(/C=N/Nc3nc(N4CCCCC4)nc(N4CCCCC4)n3)o2)c1	-3	-1	-1	i	3	1	.	.	.
Cc1cc(NC(=O)Nc2cccc(C(F)(F)F)c2)no1	-4	2	5	i	1	-1	.	.	.
CCOc1ccc(-c2nn(-c3ccccc3)cc2/C=C(\C#N)S(=O)(=O)c2ccccc2)cc1C	0	-1	4	i	2	0	.	.	.
Cc1cc(Br)ccc1SCC(=O)OC/C(O)=C(\C#N)c1nc2ccccc2[nH]1	4	17	4	+	4	28	18	-44	0
Cc1cccc(NC(=S)N/N=C/c2ccc([N+](=O)[O-])s2)c1	17	22	-3	+	-6	10	2	36	-13
CC1Oc2ccccc2N(CC(=O)Nc2ccc3c(c2)OCO3)C1=O (configuration not stated)	-6	0	5	i	2	-2	.	.	.
Cc1cc(C=C(C#N)C#N)c(C)n1-c1ccccc1	6	-1	4	i	1	-1	.	.	.
CN1CCc2c(sc(NC(=O)Cc3ccccc3)c2C(N)=O)C1	4	1	7	i	0	-1	.	.	.
CC(=O)Oc1ccc(C(=O)NCCc2ccccc2)cc1	-13	-4	3	i	-2	6	.	.	.
CNc1ccc2nnc(C(F)(F)C(F)(F)C(F)(F)F)n2n1	-10	6	0	+	5	99	-5	29	-15
CC1(C(=O)Nc2ccc3ccccc3c2)CCC(=O)N1CCCn1ccnc1 (configuration not stated)	5	.	.	i	.	0	.	.	.
O=c1c2c(nc3cc(-c4ccccc4Cl)[nH]n13)CCS2	81*	-1	-1	+	-2	-5	12	0	10
CNC[C@@H]1Oc2cc(Br)ccc2S(=O)(=O)N([C@@H](C)CO)C[C@H]1C	5	.	.	i	.	-3	.	.	.
CC1Cc2ccccc2N1C(=O)c1ccc(N2CCCC2)c([N+](=O)[O-])c1 (configuration not stated)	8	-2	5	i	-2	6	.	.	.
O=[N+]([O-])c1ccc(/C=N/Nc2ccccn2)cc1	11	14	4	+	-8	16	19	-35	-3
Cc1cc2nc(/C=C/c3nc4cc(C)c(C)cc4[nH]3)[nH]c2cc1C	5	13	-1	+	-1	25	4	-5	-30
COC(=O)C1=C(C)NC(=O)/C1=C\c1cc(C)n(-c2c(C)cccc2C)c1C	16	-2	1	+	0	5	10	-11	-2
SMILES	CSN inh	TPT1 inh	IDE act	Rpn11 inh	IDE inh	HNF4A DNA FP	Rpn11 inh conf	MMP-2 inh	Thrombin FP
Oc1ccc(C=NN=C2c3ccccc3-c3ccccc32)c(O)c1	21	.	-20	+	.	34	58*	-19	49*
O=C(N/N=C/c1cc([N+](=O)[O-])ccc1Cl)c1ccc2nc[nH]c2c1	8	1	9	+	-2	2	22	-7	2
O=c1c(/C=N/Nc2ccccc2)c(Sc2nnnn2-c2ccccc2)nc2ccccn12	45	.	-8	.	.	-7	.	.	.
CCCCCCN1C[C@H](O)[C@@H](n2cc(-c3ccc(F)cc3)nn2)C[C@@H]1c1ccc(C)cc1	6	.	.	i	.	-5	.	.	.
Nc1nc2ccccc2n1C(=O)c1ccco1	-2	.	2	+	.	12	-5	-37	-14
O=C(O)C(Cc1ccccc1)N1C(=O)/C(=C/c2cccs2)SC1=S (configuration not stated)	7	.	.	i	.	-2	.	.	.
COc1cc(/C=C2\SC(=S)N(N(C)c3ccccc3)C2=O)ccc1O	19	13	-24	+	12	13	6	-16	9
CC(=O)Oc1ccc(/C=N\NC(=O)c2cc3c(ccc4ccccc43)o2)cc1	22	-3	-3	+	1	13	56*	-202	-15
COc1ccc(NC(=O)NN2CCOCC2)cc1OC	6	-1	2	i	2	3	.	.	.
Cc1ccc(-c2nc3ccccc3o2)cc1NC(=S)NC(=O)c1cc2ccccc2o1	-5	0	2	+	-7	18	-3	-14	11
CCCCCCCCN1[C@@H](CC(=O)OC)c2cc(F)ccc2S1(=O)=O	1	-1	3	+	0	3	10	-9	5
O=C(N/C(=C/c1cccs1)C(=O)N1CCOCC1)c1cccs1	1	3	4	i	1	0	.	.	.
C=CCn1c(O)c(C=Nc2ccc(Cc3ccncc3)cc2)c(=O)[nH]c1=S	2	9	2	+	7	2	11	-3	-8
